Series [1] has as its system Salmonella enterica. Briefly: Antimicrobial activity against Salmonella choleraesuis ATCC 14028 up to 500 ug/ml by agar-dilution-streak method. In kind it is functional, organism-based. A digest of the protocol: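 Salmonella choleraesuis ATCC 14028 was tested by the agar-dilution-streak method, alongside S. aureus ATCC 29213, P. aeruginosa ATCC 27853, C. albicans ATCC 10231 and K. pneumoniae ATCC 10031. Test compounds were dissolved in DMSO.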

Series [2] deals with Staphylococcus aureus. In words: Antimicrobial activity against Staphylococcus aureus ATCC 29213 by agar-dilution-streak method. The series is classed as functional. In outline: (§1)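 Screened with the agar-dilution-streak method. MIC was set by broth dilution following NCCLS. Compounds were dissolved in DMSO and diluted to graded concentrations in tryptone soy broth.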
Series [3] concerns Pseudomonas aeruginosa. Briefly: Antimicrobial activity against Pseudomonas aeruginosa ATCC 27853 up to 500 ug/ml by agar-dilution-streak method. In kind it is functional, organism-based. A digest of the protocol: as §1
The nature of series [4]: Toxicity against brine shrimp larvae. In kind it is organism-based. As to conditions: artemia, in vivo.
Series [5] has as its system Escherichia coli. In words: Antimicrobial activity against Escherichia coli ATCC 9637 up to 500 ug/ml by agar-dilution-streak method. In kind it is functional, organism-based.
The subject of series [6] is Candida albicans. In words: Antimicrobial activity against Candida albicans ATCC 10231 up to 500 ug/ml by agar-dilution-streak method. The series is classed as functional, organism-based. In outline:
as §1

In series [7] the test system is Klebsiella pneumoniae. Briefly: Antimicrobial activity against Klebsiella pneumoniae ATCC 10031 up to 500 ug/ml by agar-dilution-streak method. In kind it is functional, organism-based. A digest of the protocol:
as §1

The test system of series [8] is Radical scavenging activity. Briefly: Antioxidant activity assessed as DPPH free radical scavenging activity relative to control. The series is classed as functional. In general terms: The DPPH test is a chemical assay of radical scavenging.

Converted amounts (≈) assume the structure as drawn. The source made the active and inactive calls. The calls are words filed in the database; no cut-off is given here.

As for `C=C1C(CC2C[C@H](O)C=C2C)C(C)(C)C[C@H]1O` (stereo partly specified) [GODOTOL A], the result in series [1], in series [3], in series [5], in series [6] and in series [7] was inactive. Further, the MIC in series [2] turned out to be 250 µg/mL (≈ 1060 µM). This compound also yielded an LC50 in series [4] of 290 µg/mL (≈ 1230 µM). In addition, the Activity in series [8] was under 10%.

Consider `C=C1C[C@@H](O)C=C(C)C2C1CC[C@@H](O)C2(C)C` (stereo partly specified) [GODOTOL B], for which the outcome in series [1], in series [3], in series [5], in series [6] and in series [7] was inactive. In addition, the MIC in series [2] came to 500 µg/mL (≈ 2120 µM). This compound yielded an LC50 in series [4] of 540 µg/mL (≈ 2280 µM). Further, the Activity in series [8] is under 10%.

Broadly, the MIC is the lowest concentration found to suppress growth. A low value points to a more susceptible organism. In general, LC50 refers to the concentration that kills 50% of the test population. Low values mean greater toxicity, high ones lower toxicity.

The values are drawn from ChEMBL document CHEMBL1148956, “New sesquiterpenes from Pluchea arabica” (J Nat Prod, 2004).
